The GI50 is the concentration at which growth is held to half of that of the control. As usually defined, the IC50 is the point on the concentration scale where inhibition reaches its midpoint.

The test system of assay [1] is K562. Description: Ability to induce cells in G0/G1 phase. The class given is functional, Homo sapiens. Set-up: concentration or dose not given beside the values. In short, it runs like this:
(§1)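 K562 human leukemic cells exposed continuously to test compound at 5 μM for 24 h. 10⁶ cells/mL resuspended in propidium iodide, held at 4 °C overnight, analysed by flow cytometry for DNA content. Doublets and aggregates excluded on FL2-area/FL2-width plot. Fraction of population in G0/G1, S and G2/M calculated.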

Assay [2] has as its system K562. Description: Ability to induce cells in G2/M phase. The class given is functional, Homo sapiens. Set-up: concentration or dose not given beside the values. In short, it runs like this:
as §1

In assay [3] the test system is K562. As to the kind of experiment: Ability to induce cells in S phase. The class given is functional, Homo sapiens. Set-up: concentration or dose not given beside the values. In short, it runs like this:
as §1

Assay [4] deals with NCI-60 human tumor cell line panel (Homo sapiens). As to the kind of experiment: Growth inhibitory concentration is the concentration that reduced growth of NCI-60 cell lines by 50%.
Assay [5] deals with K562. As to the kind of experiment: Inhibitory concentration against K562 cell line. The assay is classed as functional, cell-based. To be noted: Homo sapiens. An outline of the steps: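 MTT viability assay on exponentially growing K562 cells seeded at 3 × 10³ cells/well, grown 24 h before drug addition. After 72 h drug exposure MTT reagent added. Viability is absorbance as percent of untreated control wells. IC50 is the concentration giving 50% loss of viability. Triplicate wells, at least three separate experiments.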

For `COc1cc(O)c2c(O)cc(-c3ccc(OC)c(F)c3)nc2c1`, the Activity in assay [1] turned out to be 26%; in assay [2], 20%; in assay [3], 53%.
As to `CCc1ccc(-c2cc(O)c3c(O)cc(OC)cc3n2)cc1`, the Activity in assay [1] was 26%; in assay [2] it was 25%; in assay [3] it was 48%.
The like results for `COc1cc(O)c2c(O)cc(-c3ccc(F)c(F)c3)nc2c1` were, in that order, 22%, 9% and 69%.
The like results for `COc1cc(O)c2c(O)cc(-c3cccc(OC(F)(F)F)c3)nc2c1` were, in that order, 32%, 32% and 35%.
Regarding `COc1cc(O)c2c(O)cc(-c3ccccc3)nc2c1`, the figures for the Activity in assay [1], in assay [2] and in assay [3] were 7%, 66% and 26%, respectively. Also, in assay [4], the GI50 worked out at 8.7 µM. Moreover, in assay [5], half-maximal inhibition (IC50) was put at 1.8 µM.
Taken in the same sequence, the figures for `COc1cc(O)c2c(O)cc(-c3ccccc3F)nc2c1` were 23%, 41%, 37%, 9.9 µM and 1.5 µM.
Consider `COc1cc(O)c2c(O)cc(Cc3ccccc3)nc2c1`, for which the Activity in assay [1] turned out to be 41%; in assay [2], 9%; in assay [3], 50%.
`COc1cc(O)c2c(O)cc(-c3cccnc3)nc2c1`: the Activity in assay [1] turned out to be 24%; in assay [2], 45%; in assay [3] it was 31%.
The like results for `COc1cc(O)c2c(O)cc(-c3cc(F)cc(F)c3)nc2c1` were, in that order, 42%, 18% and 40%.
The like results for `COc1cc(O)c2c(O)cc(-c3ccc(F)cc3)nc2c1` were, in that order, 54%, 10% and 36%.
The like results for `COc1cc2nc(-c3ccccc3)cc(O)c2c(O)c1OC` were, in that order, 47%, 8% and 45%.
Turning to `CCn1c(-c2cccc(F)c2)cc(=O)c2c(O)cc(OC)cc21`, the Activity in assay [1] turned out to be 53%; in assay [2], 19%; in assay [3], 28%.
The like results for `COc1cc(O)c2c(O)cc(-c3cccc(C(F)(F)F)c3)nc2c1` were, in that order, 41%, 20% and 38%.
Taken in the same sequence, the figures for `COc1cc(O)c2c(O)cc(-c3cccc(CCl)c3)nc2c1` were 30%, 18% and 51%.
`COc1cc(O)c2c(O)cc(-c3cccc(I)c3)nc2c1`: the Activity in assay [1] was 44%; in assay [2], 6%; in assay [3], 50%.
On to `COc1cc(O)c2c(O)cc(-c3cccc(-c4ccccc4)c3)nc2c1`, for which the Activity amounted to 46% in assay [1], 9% in assay [2] and 45% in assay [3].
The like results for `Oc1cccc2nc(-c3cccc(F)c3)cc(O)c12` were, in that order, 17%, 49% and 33%.
Consider `COc1cccc(-c2cc(O)c3c(O)cc(OC)cc3n2)c1`, for which the Activity in assay [1] is listed as 28%; in assay [2] it was 31%; in assay [3], 41%. For the same molecule, in assay [4], the GI50 was 9.7 µM.
With `CCn1c(-c2ccccc2)cc(=O)c2c(O)cc(OC)cc21`, the Activity in assay [1] is reported as 43%; in assay [2] it was 11%; in assay [3] it was 46%.
`COc1cc(O)c2c(O)cc(-c3cccc(F)c3)nc2c1`: the Activity in assay [1] is listed as 9%; in assay [2] it was 60%; in assay [3] it was 30%. In addition, halving of growth in assay [4] (GI50) required 14.5 µM. The same molecule returned an IC50 in assay [5] of 0.8 µM.
On to `COc1cc(O)c2c(O)cc(-c3cccc(Br)c3)nc2c1`, for which the Activity came to 51% in assay [1], 12% in assay [2] and 37% in assay [3].
The like results for `COc1cc2nc(-c3ccccc3)cc(O)c2c(OC)c1OC` were, in that order, 47%, 5% and 48%.
The like results for `Oc1cccc2nc(-c3ccccc3)cc(O)c12` were, in that order, 26%, 21% and 52%.
Taken in the same sequence, the figures for `COc1cc(O)c2c(O)cc(-c3ccc(C)c(F)c3)nc2c1` were 28%, 18% and 54%.
As to `COc1cc(O)c2c(O)cc(-c3cccc(Cl)c3)nc2c1`, the figures for the Activity in assay [1], in assay [2] and in assay [3] were 33%, 32% and 35%, respectively.
As to `CC(=O)O[C@H]1C(=O)[C@@]2(C)[C@H]([C@H](OC(=O)c3ccccc3)[C@]3(O)C[C@H](OC(=O)[C@H](O)[C@@H](NC(=O)c4ccccc4)c4ccccc4)C(C)=C1C3(C)C)[C@]1(OC(C)=O)CO[C@@H]1C[C@@H]2O` [PACLITAXEL], the Activity in assay [1] is on record as 11%; in assay [2], 71%; in assay [3] it was 18%.
On to `CC[C@]1(O)C[C@@H]2CN(CCc3c([nH]c4ccccc34)[C@@](C(=O)OC)(c3cc4c(cc3OC)N(C)[C@H]3[C@@](O)(C(=O)OC)[C@H](OC(C)=O)[C@]5(CC)C=CCN6CC[C@]43[C@@H]65)C2)C1` [VINBLASTINE], for which the results for the Activity in assay [1], in assay [2] and in assay [3] were 33%, 37% and 30%, respectively. 3 µM corresponded to half-maximal inhibition in assay [5] (IC50).
